M18AAP inhibitor: blocks P. falciparum M18 aspartyl aminopeptidase. inhibition, % at 7.35 µM. recombinant PfM18AAP, H-Glu-NHMec fluorogenic cleavage. AID 1822. 1.2% of 290,000 active;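 active means inhibition above the campaign mean inhibition over all tested compounds plus 3 SD, cut at about 28% in these data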;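 further: 0% = plate median of test compound wells and 100% = 2 mM ZnCl2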
APOBEC3A inh: inhibitors of human APOBEC3A DNA deaminase. P31941. recombinant A3A, FAM/TAMRA ssDNA deamination fluorescence. inhibition, % at 20 µM. 0.41% of 330,000 active;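 active means at least 40% inhibition at 20 µM here, with at most 30% in a related deaminase screen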;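 further: plate controls were A3A with DMSO for no effect and wells lacking A3A enzyme for full effect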
APOBEC3G inh: inhibitors of human APOBEC3G DNA deaminase | recombinant A3G, ssDNA deamination FAM/TAMRA fluorescence | 0.28% of 330,000 active | inhibition, % at 20 µM;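 active means inhibition of at least 40% at 20 µM, with no more than 30% in the related APOBEC3A deaminase screen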;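 further: plate controls were DMSO wells with A3G for no effect and wells lacking A3G enzyme for full effect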
HKDC1 inhibitor: inhibitors of human hexokinase HKDC1. recombinant HKDC1, G6PDH/diaphorase resazurin coupled fluorescence. inhibition, % at 20 µM. 0.16% of 340,000 active. AID 493160;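 active means inhibition above about 35% when tested at 20 µM, limit read from the data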;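 further: plate controls were DMSO wells with enzyme for no effect and DMSO wells lacking enzyme for full effect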
Target sequence (Q2TB90 whole entry, looked up): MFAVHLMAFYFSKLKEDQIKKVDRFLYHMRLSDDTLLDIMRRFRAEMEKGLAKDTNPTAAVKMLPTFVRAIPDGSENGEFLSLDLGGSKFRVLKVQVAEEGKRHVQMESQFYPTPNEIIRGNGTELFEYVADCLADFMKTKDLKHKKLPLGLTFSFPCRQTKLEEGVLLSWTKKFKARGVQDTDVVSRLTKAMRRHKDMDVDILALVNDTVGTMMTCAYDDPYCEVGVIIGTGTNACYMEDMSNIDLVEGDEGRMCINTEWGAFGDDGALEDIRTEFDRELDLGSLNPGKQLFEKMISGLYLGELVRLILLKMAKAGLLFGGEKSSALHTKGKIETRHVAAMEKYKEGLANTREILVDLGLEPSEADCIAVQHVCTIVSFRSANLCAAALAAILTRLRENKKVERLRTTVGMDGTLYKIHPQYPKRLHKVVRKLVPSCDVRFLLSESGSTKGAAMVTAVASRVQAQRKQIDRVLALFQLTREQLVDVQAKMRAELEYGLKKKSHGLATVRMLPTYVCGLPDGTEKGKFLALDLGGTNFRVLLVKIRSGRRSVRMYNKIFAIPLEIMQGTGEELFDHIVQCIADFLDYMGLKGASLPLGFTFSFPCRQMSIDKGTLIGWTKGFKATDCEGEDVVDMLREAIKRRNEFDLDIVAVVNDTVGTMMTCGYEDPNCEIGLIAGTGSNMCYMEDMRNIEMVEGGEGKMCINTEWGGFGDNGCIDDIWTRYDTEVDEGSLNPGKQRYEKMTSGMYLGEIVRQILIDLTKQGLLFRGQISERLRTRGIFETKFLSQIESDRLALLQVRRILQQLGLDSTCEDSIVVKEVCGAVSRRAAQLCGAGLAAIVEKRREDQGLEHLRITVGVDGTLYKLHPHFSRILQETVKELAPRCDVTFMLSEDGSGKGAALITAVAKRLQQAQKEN
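Test system: Recombinant HKDC1 (HK5) hexokinase enzyme, produced in-house | Input: HKDC1 at 5 µg/mL | Buffer or medium: Tris pH 8.0 buffer with MgCl2, Tween-20, BSA, BME | Schedule: 90 min reaction incubation at room temperature, dark | Technique: Resazurin-to-resorufin fluorescence via G6PDH and diaphorase coupling, 525/613 nm | Controls: DMSO wells with and without enzyme mix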
UBC9 SUMO inh: SUMOylation inhibition | P63279 | HTRF SUMOylation assay, SAE1/SAE2 + UBC9, in vitro | inhibition, % at 35 µM | 0.36% of 290,000 active | AID 2006; in the data active means inhibition above about 50%, passing the limit was not always enough
PfGluPho inh: PfG6PD (Plasmodium falciparum) enzyme inhibition | PfGluPho enzyme, NADPH resazurin-diaphorase fluorescence | inhibition, % at 20 µM | 0.78% of 350,000 active | AID 504690;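 active means inhibition reaching at least a set limit at 20 µM in the primary screen, cut at about 59% in these data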;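 further: 0% = DMSO wells with substrate and 100% = DMSO wells lacking glucose-6-phosphate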
Numbers without * were called inactive; x = not tested or not shown. Only some compounds are listed: those with a hit (about 2.4% of all), similar ones and a draw of the others.

SMILES	M18AAP inhibitor	APOBEC3A inh	APOBEC3G inh	HKDC1 inhibitor	UBC9 SUMO inh	PfGluPho inh
Nc1c(C(=O)Nc2ccc(F)cc2)sc2nc(-c3ccco3)ccc12	15.1	5.9	2.2	3.2	74.5*	39.4
COc1ccc(/C=C(\C#N)C(=O)OCC(=O)NCc2ccccc2Cl)cc1	-0.4	0.4	2.7	-9.6	54.6*	3.7
O=C(O)CSc1nnc(-c2ccccc2)c(-c2ccccc2)n1	-0.9	-3.3	-3.7	-2.5	7.9	-28.0
COC(=O)[C@@]1(Cc2ccc(OC)cc2)[C@@H]2C(=CC(=O)[C@H]2CC(=O)C(=O)N(C)C)CN1C(=O)c1ccccc1	2.4	-0.2	-5.4	2.0	-18.5	-0.5
O=C1c2ccccc2C(=O)N1c1cccc2cccnc12	3.2	-0.4	-6.7	-3.4	73.6*	-7.2
CC1CCN(Cc2cc(=O)oc3cc(O)c(Cl)cc23)CC1	7.5	0.6	0.3	-1.7	55.2*	-1.1
Cc1ccc(C(=O)Nc2nc3ccccc3c(=O)s2)cc1	31.0*	-4.0	14.4	-5.6	15.6	27.1
COc1ccccc1Oc1c(C)oc2cc(OC(=O)c3ccco3)ccc2c1=O	10.8	1.7	1.8	16.7	51.6*	4.9
CCOC(=O)c1c(NC(=O)CSc2nc3ccccc3s2)sc(C)c1C	29.6*	2.8	3.6	2.8	22.9	9.5
CCOc1cc(C(c2c(C)[nH][nH]c2=O)c2c(C)[nH][nH]c2=O)ccc1O	29.7*	2.7	-1.4	-1.5	4.6	20.8
Oc1ccccc1/C=N/n1c(COc2ccccc2)n[nH]c1=S	28.4*	0.3	30.4	10.8	19.1	7.8
C=CCOc1c(Br)cc(CNc2ccc(NC(=O)C(C)C)c(OC)c2)cc1OCC	3.8	-2.0	-8.1	5.4	13.5	60.0*
CCCOc1ccc(/C=C2\SC(=S)N(CC3CCCO3)C2=O)cc1 (stereo not given)	1.1	0.6	-3.6	-6.7	0.0	9.6
CC1CCOC(c2coc3ccccc3c2=O)O1 (stereo not given)	-1.1	-3.3	-8.3	1.6	-10.9	-12.4
CCCCN1/C(=C/c2cccc[n+]2C)Sc2cc(NC(C)=O)ccc21	2.9	80.2	31.6	-1.3	1.5	-2.1
C=CCNC(=S)Nc1ccc2nsnc2c1	9.2	1.4	2.2	6.8	99.3*	-3.4
COc1ccc(N(CC(=O)NN=C2CCCC2)S(=O)(=O)c2ccccc2)cc1	-13.1	-1.6	-4.7	-1.6	-6.7	-14.6
CCCN1C(=O)/C(=C/c2c(N3CCNC(=O)C3CC(=O)OCC)nc3c(C)cccn3c2=O)SC1=S (stereo not given)	3.6	-1.5	-1.8	12.2	-1.0	59.9*
N#Cc1c(/N=C/c2cccs2)sc2c1CCC2	9.1	-0.7	-5.0	1.3	-8.3	13.4
CC(C)c1ccc(O)c(NC(=O)c2ncn[nH]2)c1	28.5*	3.0	1.8	-2.7	12.1	-5.1
C[C@](N)(Cc1ccc(O)c(O)c1)C(=O)O	65.0*	x	x	-2.5	90.5*	31.7
Cc1cccc(NC(=O)CSc2ncnc3nc[nH]c23)c1C	2.5	34.3	8.2	-3.2	-8.2	-1.6
Cc1ccc2[nH]c3c(c2c1)CCC3=O	2.2	0.1	-6.0	-4.4	44.5	-3.0
Cc1nc(N)sc1-c1csc(Nc2cccc(O)c2)n1	30.9*	-5.6	-5.1	-12.5	6.3	27.2
CC[C@]12c3[nH]c4cc(CCC(=O)N(C)C)ccc4c3CCN1C(=O)[C@@H](CC(=O)NCCCN(C)C)C[C@@H]2C(=O)N1CCN(C(=O)C2CC2)CC1	x	4.5	2.7	-7.2	x	1.1
SMILES	M18AAP inhibitor	APOBEC3A inh	APOBEC3G inh	HKDC1 inhibitor	UBC9 SUMO inh	PfGluPho inh
Cc1c(C(=O)Nc2ccccc2F)sc2ncn(CC(=O)N3CCCCC3)c(=O)c12	-2.6	-3.6	1.2	3.3	11.1	-7.3
CCOc1ccccc1/C=N/n1c(COc2ccccc2)n[nH]c1=S	31.2*	-1.0	7.1	0.4	-26.0	27.7
O=C1CC(c2ccco2)CC(O)=C1C=NCC1NCCc2ccccc21 (stereo not given)	28.8*	-1.1	-0.4	5.5	56.9	-6.8
COc1ccccc1-c1nnc2n1N=C(c1ccc(O)c(O)c1)CS2	69.4*	-3.0	-3.5	-0.6	-3.3	-38.0
Cn1c(C(=O)N2COCC2(C)C)cc2c(=O)n3ccccc3nc21	3.3	-5.5	-7.3	-5.0	53.1*	-17.1
O=C(Nc1ccc2oc(-c3ccc4ccccc4c3)nc2c1)c1ccc2c(c1)OCCO2	-9.8	-1.4	-6.9	-5.0	54.8*	-5.2
Cc1[nH][nH]c(=O)c1C(c1ccc(O)c(Br)c1)c1c(C)[nH][nH]c1=O	27.5	-6.6	-7.8	2.4	-10.5	-7.8
COc1cc(C(=O)Nc2nnc(S(=O)(=O)N3CCCCCC3)s2)cc(OC)c1OC	-0.7	0.9	-2.4	1.1	24.4	-24.4
CC(C)c1ccc(N2C(=O)/C(=C/N(C)C)SC2=S)cc1	2.8	-3.3	-4.4	1.1	31.9	-44.2
CC(C)=CC(=O)N1CCC(Oc2cccc(C(=O)NCc3ccccn3)c2)CC1	x	x	x	x	x	-6.3
CCC1=NN2C(=N)/C(=C\c3ccc(SCc4ccco4)o3)C(=O)N=C2S1	29.5*	90.3	76.9	14.5	38.5	21.3
O=C(N/N=C/c1cc(Cl)cc([N+](=O)[O-])c1O)c1cc(-c2ccccn2)nc2ccccc12	-1.9	12.0	0.9	-20.4	86.6*	-46.6
Nc1c(C(=O)c2ccccc2)sc2snc(SCC(=O)c3ccccc3)c12	30.8*	-5.8	3.8	-10.7	19.9	26.5
CCCCC(=O)Nc1ccc2c(c1)nc(CCN1CCOCC1)n2C	2.5	1.9	4.0	0.1	-2.9	1.2
O=C(Nc1ccc2nc3ccccc3nc2c1)c1ccc(Br)cc1	2.7	0.6	2.2	6.6	57.4*	20.8
CC(C)(C)OC(=O)NCCc1nnc(SCC(=O)c2ccc(Cl)cc2)o1	-3.5	1.7	0.2	2.0	-25.5	0.0
CC1CCCN(c2cc3c(cc2[N+](=O)[O-])C(=O)N(c2ccccc2)C3=O)C1 (stereo not given)	-0.8	-2.4	-10.0	-7.0	-26.9	-0.2
Cc1ccc(-c2csc(NC(=O)c3ccc(-c4ccccc4)cc3)n2)o1	-15.9	-4.3	-8.5	4.1	-7.7	59.5*
S=c1[nH]ncn1/N=C/c1ccc(N2CCOCC2)cc1	31.0*	-7.5	33.2	-1.9	11.2	29.4
Nc1ccc2nn(-c3cccc4ccccc34)nc2c1	2.5	-2.7	-1.3	11.4	57.5*	17.0
O=C(NNC(=O)c1cc2ccccc2cc1O)c1cccs1	29.0*	-5.8	-5.6	0.6	-21.7	-24.5
COc1cccc(C(=O)OCCCOC(=O)c2cccc(OC)c2OC)c1OC	1.1	-1.6	-8.2	-0.2	0.7	3.8
O=S(=O)(c1ccccc1)N1CCN(S(=O)(=O)N2CCCCC2)CC1	0.7	-1.2	-1.6	-10.6	32.8	-0.7
O=C(/C=C/c1ccncc1)c1ccc(NC(=O)c2ccccc2F)cc1	-4.2	x	x	11.7	70.2*	24.9
Cc1ccc(O)c(Nc2nc(-c3ccccc3)nc3ccccc23)c1	-8.2	-6.3	-5.1	-4.0	13.3	-0.1

Source: PubChem BioAssay
